Laboratory results taken from ChEMBL document CHEMBL1140118, “Design, synthesis, and structure-activity relationships of novel insulin receptor tyrosine kinase activators” (J Med Chem, 2008).
Active and inactive are the calls of the source. No cut-off for these calls is given here.

Legend:
Insulin receptor = Insulin receptor (Mus musculus, UniProt P15208); assay: Activation of insulin receptor tyrosine kinase in mouse 3T3-L1 cells assessed as increase in 2-deoxy-D-[14C]glucose transport in presence of insulin; type: cell-based
Chain of Insulin receptor (P15208 28-748 limits assumed): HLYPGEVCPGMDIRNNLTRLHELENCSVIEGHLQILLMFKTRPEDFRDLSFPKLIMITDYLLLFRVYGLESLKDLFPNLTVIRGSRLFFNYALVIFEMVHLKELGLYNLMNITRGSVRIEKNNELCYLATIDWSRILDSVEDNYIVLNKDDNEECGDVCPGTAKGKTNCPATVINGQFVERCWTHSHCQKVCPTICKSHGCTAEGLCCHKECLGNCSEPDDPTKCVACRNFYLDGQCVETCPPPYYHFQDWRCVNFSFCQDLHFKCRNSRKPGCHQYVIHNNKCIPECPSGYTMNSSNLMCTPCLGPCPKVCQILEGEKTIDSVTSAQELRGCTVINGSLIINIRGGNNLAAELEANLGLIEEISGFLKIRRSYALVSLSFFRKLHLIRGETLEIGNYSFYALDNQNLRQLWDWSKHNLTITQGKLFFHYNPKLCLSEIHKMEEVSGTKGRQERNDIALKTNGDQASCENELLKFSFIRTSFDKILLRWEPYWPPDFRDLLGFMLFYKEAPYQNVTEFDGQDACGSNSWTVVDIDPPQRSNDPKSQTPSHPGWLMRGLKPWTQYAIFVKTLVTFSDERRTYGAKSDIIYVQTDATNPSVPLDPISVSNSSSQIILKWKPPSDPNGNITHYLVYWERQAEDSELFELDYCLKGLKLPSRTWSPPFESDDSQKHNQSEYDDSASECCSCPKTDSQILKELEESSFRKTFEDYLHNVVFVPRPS
Chain of Insulin receptor (P15208 753-1372 limits assumed): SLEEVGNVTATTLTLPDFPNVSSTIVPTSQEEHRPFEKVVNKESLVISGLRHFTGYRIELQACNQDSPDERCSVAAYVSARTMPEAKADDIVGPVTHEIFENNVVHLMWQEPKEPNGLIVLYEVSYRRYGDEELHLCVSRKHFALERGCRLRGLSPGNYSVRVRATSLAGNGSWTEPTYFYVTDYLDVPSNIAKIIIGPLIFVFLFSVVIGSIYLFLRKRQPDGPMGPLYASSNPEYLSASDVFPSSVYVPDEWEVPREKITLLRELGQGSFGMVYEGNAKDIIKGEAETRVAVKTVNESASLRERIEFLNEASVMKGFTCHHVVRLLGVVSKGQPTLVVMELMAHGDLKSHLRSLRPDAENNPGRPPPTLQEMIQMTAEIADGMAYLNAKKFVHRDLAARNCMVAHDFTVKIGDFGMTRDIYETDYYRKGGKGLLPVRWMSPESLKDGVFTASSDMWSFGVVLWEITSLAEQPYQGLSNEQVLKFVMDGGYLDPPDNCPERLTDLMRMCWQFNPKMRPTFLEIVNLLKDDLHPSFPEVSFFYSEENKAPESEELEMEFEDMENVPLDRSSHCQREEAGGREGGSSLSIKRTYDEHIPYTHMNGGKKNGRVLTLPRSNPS
Summary of the method: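 Differentiated, 16 h serum-starved 3T3-L1 adipocytes were exposed to compound plus 5.6 nM insulin (submaximal) for 30 min at 37 °C. They were then pulsed 30 min with 0.5 µCi/mL 2-deoxy-D-[14C]glucose and lysate counts were read. Four concentrations were tested in triplicate. EC50 came from nonlinear regression of untransformed data, given as mean ± SEM when n ≥ 3.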

3T3-L1 [1] = assay: Increase in glucose transport in mouse 3T3-L1 cells at 30 uM in absence of insulin; type: functional
Summary of the method: (§1)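 Differentiated 3T3-L1 adipocytes (induced 72 h with dexamethasone, IBMX and insulin, then 48 h with insulin, then 4 days in normal medium) were serum-starved 16 h in 0.1% BSA. Compound was added without insulin for 30 min at 37 °C. Uptake of 0.5 µCi/mL 2-deoxy-D-[14C]glucose over 30 min was read by scintillation counting of lysates after a cold PBS rinse.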

3T3-L1 [2] = assay: Increase in GLUT4 content in mouse 3T3-L1 cell plasma membrane at 56 uM in presence of insulin; type: functional
3T3-L1 [3] = assay: Increase in insulin-stimulated glucose transport in mouse 3T3-L1 cells at >=30 uM in presence of insulin; type: functional, cell-based
Rattus norvegicus [4] = assay: Reduction in blood glucose level in streptozotocin-induced hypoinsulinemic CD rat at 1000 mg/kg, po after 30 mins after glucose loading by oral glucose tolerance test; type: functional; design: scale not given: the % may be the effect or the level left
Summary of the method: (§2)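 Male CD IGS rats (250-300 g) received streptozotocin 60 mg/kg ip and were enrolled if fed glucose was ≥250 mg/dL. On day 4 post-STZ they were fasted overnight and randomized on baseline glucose (n = 12/group). They got compound or PBS, then a 50% dextrose load by gavage (4 mL/kg). Tail blood glucose was read by glucometer, and groups were compared by unpaired t test.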

Rattus norvegicus [5] = assay: Reduction in blood glucose level in streptozotocin-induced hypoinsulinemic CD rat at 50 mg/kg, ip after 30 mins after glucose loading by oral glucose tolerance test; type: functional; design: scale not given: the % may be the effect or the level left; summary of the method: as §2
[6] = target: Insulin receptor (Homo sapiens) (UniProt P06213); assay: Activation of human insulin receptor overexpressed in mouse 3T3-HIR cells assessed as increase in phosphotyrosine at >=18 uM in absence of insulin; type: cell-based
Chain of Insulin receptor (Homo sapiens) (P06213 28-758 limits assumed): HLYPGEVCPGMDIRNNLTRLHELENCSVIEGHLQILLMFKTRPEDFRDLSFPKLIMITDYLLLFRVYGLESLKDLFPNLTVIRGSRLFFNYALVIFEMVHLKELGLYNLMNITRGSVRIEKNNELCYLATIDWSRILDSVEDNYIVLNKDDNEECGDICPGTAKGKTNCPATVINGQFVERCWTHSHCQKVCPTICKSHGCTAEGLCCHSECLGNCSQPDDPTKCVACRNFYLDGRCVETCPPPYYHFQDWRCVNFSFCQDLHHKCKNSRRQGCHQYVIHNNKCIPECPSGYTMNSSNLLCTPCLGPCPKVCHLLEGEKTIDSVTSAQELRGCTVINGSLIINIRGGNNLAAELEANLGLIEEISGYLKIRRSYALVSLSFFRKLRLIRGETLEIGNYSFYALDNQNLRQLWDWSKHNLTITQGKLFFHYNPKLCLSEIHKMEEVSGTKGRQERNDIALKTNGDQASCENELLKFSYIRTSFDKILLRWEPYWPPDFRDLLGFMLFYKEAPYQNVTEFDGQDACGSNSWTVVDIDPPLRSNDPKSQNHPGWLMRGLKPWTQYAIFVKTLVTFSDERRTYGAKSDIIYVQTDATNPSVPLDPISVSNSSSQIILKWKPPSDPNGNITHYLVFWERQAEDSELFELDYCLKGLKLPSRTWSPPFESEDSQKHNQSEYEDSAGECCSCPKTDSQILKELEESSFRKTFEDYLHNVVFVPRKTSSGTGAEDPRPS
Chain of Insulin receptor (Homo sapiens) (P06213 763-1382 limits assumed): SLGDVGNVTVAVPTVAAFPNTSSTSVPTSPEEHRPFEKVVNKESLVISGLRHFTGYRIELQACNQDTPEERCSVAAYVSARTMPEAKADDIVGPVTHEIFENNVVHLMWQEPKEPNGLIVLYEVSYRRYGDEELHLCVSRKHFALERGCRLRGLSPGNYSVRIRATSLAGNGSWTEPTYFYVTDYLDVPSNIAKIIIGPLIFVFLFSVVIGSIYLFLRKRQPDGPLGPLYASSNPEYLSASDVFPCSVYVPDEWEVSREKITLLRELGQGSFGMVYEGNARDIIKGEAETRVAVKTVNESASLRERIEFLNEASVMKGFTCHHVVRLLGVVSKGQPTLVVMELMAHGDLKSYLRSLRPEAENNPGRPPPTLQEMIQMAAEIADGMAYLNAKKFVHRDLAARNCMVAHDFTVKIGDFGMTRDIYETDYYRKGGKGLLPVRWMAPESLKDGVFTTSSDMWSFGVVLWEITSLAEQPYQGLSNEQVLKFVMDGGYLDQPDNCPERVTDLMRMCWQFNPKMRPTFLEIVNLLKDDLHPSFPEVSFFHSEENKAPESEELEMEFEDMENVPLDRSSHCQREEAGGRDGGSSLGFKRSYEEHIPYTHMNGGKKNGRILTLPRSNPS

3T3-L1 [7] = assay: Increase in glucose transport in mouse 3T3-L1 cells at 50 uM in absence of insulin; type: functional; summary of the method: as §1
[8] = target: Insulin receptor (Homo sapiens) (UniProt P06213); assay: Activation of human insulin receptor overexpressed in mouse 3T3-HIR cells assessed as increase in phosphotyrosine at 3 uM in presence of insulin; type: cell-based
[9] = target: Insulin receptor (Homo sapiens) (UniProt P06213); assay: Effect on autophosphorylation of human insulin receptor cytoplasmic kinase domain
Summary of the method: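 Recombinant human IR cytoplasmic domain (200 ng) in 50 mM Tris pH 7.4 with 2 mM MnCl2, 10 mM MgCl2, 50 µM ATP and [γ-32P]ATP (10 µCi) was incubated with varied compound concentrations for 10 min at 25 °C. Incorporated label was measured by scintillation counting, either of excised SDS-PAGE bands or of TCA precipitates washed with phosphoric acid.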

[10] = target: Insulin receptor (Mus musculus) (UniProt P15208); assay: Activation of insulin receptor tyrosine kinase in mouse 3T3-L1 cells assessed as increase in 2-deoxy-D-[14C]glucose transport in absence of insulin; type: cell-based; summary of the method: as §1
Chain of Insulin receptor (Mus musculus) (P15208 28-748 limits assumed): as the sequence (P15208 28-748 limits assumed) above
Chain of Insulin receptor (Mus musculus) (P15208 753-1372 limits assumed): as the sequence (P15208 753-1372 limits assumed) above

| EC50 (Insulin receptor) | Compound | further results |
| --- | --- | --- |
| 121 µM | O=C(Nc1ccc2c(O)cc(S(=O)(=O)Nc3cccc(C(=O)O)c3Cl)cc2c1)Nc1ccc2c(O)cc(S(=O)(=O)Nc3cccc(C(=O)O)c3Cl)cc2c1 | – |
| > 200 µM | NS(=O)(=O)c1cccc(NS(=O)(=O)c2ccc3ccc(NC(=O)Nc4ccc5ccc(S(=O)(=O)Nc6cccc(S(N)(=O)=O)c6)cc5c4)cc3c2)c1 | – |
| 183 µM | O=C(Nc1ccc2ccc(S(=O)(=O)Nc3ccc(C(=O)O)cc3)cc2c1)Nc1ccc2ccc(S(=O)(=O)Nc3ccc(C(=O)O)cc3)cc2c1 | – |
| 5 µM | O=C(Nc1ccc2c(O)cc(S(=O)(=O)Nc3ccc(Cl)c(S(=O)(=O)[O-])c3)cc2c1)Nc1ccc2c(O)cc(S(=O)(=O)Nc3ccc(Cl)c(S(=O)(=O)[O-])c3)cc2c1.[Na+].[Na+] | Activity (3T3-L1 [1]): 340%; Activity (3T3-L1 [2]): 85%; Activity (3T3-L1 [3]): Active; Activity (Rattus norvegicus [4]): 32%; Activity (Rattus norvegicus [5]): 25%; Activity [6]: Active; Activity (3T3-L1 [7]): 875%; Activity [8]: 75% |
| > 200 µM | O=C(Nc1ccc2ccc(S(=O)(=O)Nc3cccc(O)c3)cc2c1)Nc1ccc2ccc(S(=O)(=O)Nc3cccc(O)c3)cc2c1 | – |
| 18 µM | O=C(Nc1ccc2c(O)cc(S(=O)(=O)Nc3ccc(Cl)c(C(=O)O)c3)cc2c1)Nc1ccc2c(O)cc(S(=O)(=O)Nc3ccc(Cl)c(C(=O)O)c3)cc2c1 | – |
| 24 µM | O=C(Nc1ccc2ccc(S(=O)(=O)Nc3cccc(C(=O)O)c3)cc2c1)Nc1ccc2ccc(S(=O)(=O)Nc3cccc(C(=O)O)c3)cc2c1 | – |
| > 200 µM | CNC(=Nc1ccc2ccc(S(=O)(=O)Nc3ccc(Cl)c(C(=O)O)c3)cc2c1)Nc1ccc2ccc(S(=O)(=O)Nc3ccc(Cl)c(C(=O)O)c3)cc2c1 | – |
| > 200 µM | O=C(Nc1ccc2ccc(C(=O)Nc3cccc(C(=O)O)c3)cc2c1)Nc1ccc2ccc(C(=O)Nc3cccc(C(=O)O)c3)cc2c1 | – |
| > 200 µM | O=C(Nc1ccc2ccc(S(=O)(=O)Nc3cccc([N+](=O)[O-])c3)cc2c1)Nc1ccc2ccc(S(=O)(=O)Nc3cccc([N+](=O)[O-])c3)cc2c1 | – |
| 26 µM | O=C(Nc1ccc2c(O)cc(S(=O)(=O)Nc3cccc(S(=O)(=O)O)c3)cc2c1)Nc1ccc2c(O)cc(S(=O)(=O)Nc3cccc(S(=O)(=O)O)c3)cc2c1 | Activity [9]: Dose-dependent effect |
| > 200 µM | O=C(O)c1cc(NS(=O)(=O)c2ccc3ccc(NCCNc4ccc5ccc(S(=O)(=O)Nc6ccc(Cl)c(C(=O)O)c6)cc5c4)cc3c2)ccc1Cl | – |
| > 200 µM | O=C(Nc1ccc2ccc(S(=O)(=O)Nc3ccccc3)cc2c1)Nc1ccc2ccc(S(=O)(=O)Nc3ccccc3)cc2c1 | – |
| 40 µM | O=C(Nc1ccc2ccc(S(=O)(=O)Nc3ccc([N+](=O)[O-])c(C(=O)O)c3)cc2c1)Nc1ccc2ccc(S(=O)(=O)Nc3ccc([N+](=O)[O-])c(C(=O)O)c3)cc2c1 | – |
| 16 µM | O=C(Nc1ccc2ccc(S(=O)(=O)Nc3ccc(Cl)c(C(=O)O)c3)cc2c1)Nc1ccc2ccc(S(=O)(=O)Nc3ccc(Cl)c(C(=O)O)c3)cc2c1 | – |
| > 200 µM | O=C(Nc1ccc2c(O)cc(S(=O)(=O)Nc3cccc(CO)c3)cc2c1)Nc1ccc2c(O)cc(S(=O)(=O)Nc3cccc(CO)c3)cc2c1 | – |
| 41 µM | O=C(Nc1ccc2ccc(S(=O)(=O)Nc3ccccc3C(=O)O)cc2c1)Nc1ccc2ccc(S(=O)(=O)Nc3ccccc3C(=O)O)cc2c1 | – |
| 54 µM | O=C(Nc1ccc2ccc(S(=O)(=O)Nc3cccc(-c4nn[nH]n4)c3)cc2c1)Nc1ccc2ccc(S(=O)(=O)Nc3cccc(-c4nn[nH]n4)c3)cc2c1 | – |
| > 200 µM | N#CN=C(Nc1ccc2ccc(S(=O)(=O)Nc3ccc(Cl)c(C(=O)O)c3)cc2c1)Nc1ccc2ccc(S(=O)(=O)Nc3ccc(Cl)c(C(=O)O)c3)cc2c1 | – |
| > 200 µM | O=C(Nc1ccc2c(O)cc(S(=O)(=O)Nc3cccc(C(F)(F)F)c3)cc2c1)Nc1ccc2c(O)cc(S(=O)(=O)Nc3cccc(C(F)(F)F)c3)cc2c1 | – |
| 93 µM | O=C(Nc1ccc2c(O)cc(S(=O)(=O)Nc3ccccc3C(=O)O)cc2c1)Nc1ccc2c(O)cc(S(=O)(=O)Nc3ccccc3C(=O)O)cc2c1 | – |

| EC50 (Insulin receptor) | Compound | further results |
| --- | --- | --- |
| > 200 µM | O=C(O)Cc1cccc(NS(=O)(=O)c2cc(O)c3ccc(NC(=O)Nc4ccc5c(O)cc(S(=O)(=O)Nc6cccc(CC(=O)O)c6)cc5c4)cc3c2)c1 | – |
| > 200 µM | O=C(Nc1ccc2ccc(S(=O)(=O)O)cc2c1)Nc1ccc2ccc(S(=O)(=O)Nc3ccc(O)c(C(=O)O)c3)cc2c1 | – |
| 162 µM | O=C(O)c1cc(NS(=O)(=O)c2ccc3ccc(NC(=S)Nc4ccc5ccc(S(=O)(=O)Nc6ccc(Cl)c(C(=O)O)c6)cc5c4)cc3c2)ccc1Cl | – |
| 90 µM | O=C(Nc1ccc2c(O)c(/N=N/c3ccc(/N=N/c4ccc(S(=O)(=O)O)cc4)cc3S(=O)(=O)O)c(S(=O)(=O)O)cc2c1)Nc1ccc2c(O)cc(S(=O)(=O)O)c(/N=N/c3ccc(/N=N/c4ccc(S(=O)(=O)O)cc4)cc3S(=O)(=O)O)c2c1 | Activity [10]: inactive; Activity [9]: Dose-dependent effect |
| 94 µM | O=C(Nc1ccc2ccc(S(=O)(=O)Nc3ccc(S(=O)(=O)O)cc3)cc2c1)Nc1ccc2ccc(S(=O)(=O)Nc3ccc(S(=O)(=O)O)cc3)cc2c1 | – |
| 73 µM | O=C(Nc1ccc2c(O)cc(S(=O)(=O)Nc3cccc(-c4nn[nH]n4)c3)cc2c1)Nc1ccc2c(O)cc(S(=O)(=O)Nc3cccc(-c4nn[nH]n4)c3)cc2c1 | – |
| 43 µM | O=C(Nc1ccc2c(O)cc(S(=O)(=O)Nc3cccc(C(=O)O)c3)cc2c1)Nc1ccc2c(O)cc(S(=O)(=O)Nc3cccc(C(=O)O)c3)cc2c1 | – |
| 6 µM | O=C(Nc1ccc2ccc(S(=O)(=O)Nc3ccc(Cl)c(S(=O)(=O)O)c3)cc2c1)Nc1ccc2ccc(S(=O)(=O)Nc3ccc(Cl)c(S(=O)(=O)O)c3)cc2c1 | – |
| 9 µM | O=C(Nc1ccc2ccc(S(=O)(=O)Nc3ccc(O)c(C(=O)O)c3)cc2c1)Nc1ccc2ccc(S(=O)(=O)Nc3ccc(O)c(C(=O)O)c3)cc2c1 | – |
| 22 µM | O=C(Nc1ccc2ccc(S(=O)(=O)Nc3cccc(S(=O)(=O)O)c3)cc2c1)Nc1ccc2ccc(S(=O)(=O)Nc3cccc(S(=O)(=O)O)c3)cc2c1 | – |
| 56 µM | O=C(O)c1cc(NS(=O)(=O)c2ccc3ccc(N4CCN(c5ccc6ccc(S(=O)(=O)Nc7ccc(Cl)c(C(=O)O)c7)cc6c5)C4=O)cc3c2)ccc1Cl | – |
| 103 µM | O=C(Nc1ccc2c(O)cc(S(=O)(=O)Nc3ccc(C(=O)O)cc3)cc2c1)Nc1ccc2c(O)cc(S(=O)(=O)Nc3ccc(C(=O)O)cc3)cc2c1 | – |
| > 200 µM | CC(=O)N(CCN(C(C)=O)c1ccc2ccc(S(=O)(=O)Nc3ccc(Cl)c(C(=O)O)c3)cc2c1)c1ccc2ccc(S(=O)(=O)Nc3ccc(Cl)c(C(=O)O)c3)cc2c1 | – |
| 179 µM | NC(=Nc1ccc2ccc(S(=O)(=O)Nc3ccc(Cl)c(C(=O)O)c3)cc2c1)Nc1ccc2ccc(S(=O)(=O)Nc3ccc(Cl)c(C(=O)O)c3)cc2c1 | – |
| 91 µM | CN(c1cccc(S(=O)(=O)O)c1)S(=O)(=O)c1ccc2ccc(NC(=O)Nc3ccc4ccc(S(=O)(=O)N(C)c5cccc(S(=O)(=O)O)c5)cc4c3)cc2c1 | – |
| > 200 µM | CN(C(=O)N(C)c1ccc2ccc(S(=O)(=O)Nc3ccc(Cl)c(C(=O)O)c3)cc2c1)c1ccc2ccc(S(=O)(=O)Nc3ccc(Cl)c(C(=O)O)c3)cc2c1 | – |
| > 200 µM | N#Cc1cccc(NS(=O)(=O)c2ccc3ccc(NC(=O)Nc4ccc5ccc(S(=O)(=O)Nc6cccc(C#N)c6)cc5c4)cc3c2)c1 | – |
| > 200 µM | O=C(Nc1ccc2ccc(C(=O)Nc3cccc(S(=O)(=O)O)c3)cc2c1)Nc1ccc2ccc(C(=O)Nc3cccc(S(=O)(=O)O)c3)cc2c1 | – |
| 43 µM | O=C(Nc1ccc2c(O)cc(S(=O)(=O)Nc3ccc(O)c(C(=O)O)c3)cc2c1)Nc1ccc2c(O)cc(S(=O)(=O)Nc3ccc(O)c(C(=O)O)c3)cc2c1 | – |
| 150 µM | O=C(Nc1ccc2ccc(S(=O)(=O)Nc3cccc(C(=O)O)c3O)cc2c1)Nc1ccc2ccc(S(=O)(=O)Nc3cccc(C(=O)O)c3O)cc2c1 | – |
| > 200 µM | O=C(Nc1ccc2ccc(S(=O)(=O)O)cc2c1)Nc1ccc2ccc(S(=O)(=O)Nc3ccc(Cl)c(S(=O)(=O)O)c3)cc2c1 | – |
